The text below walks through data of ChEMBL document CHEMBL1139804, “In vitro affinities of various halogenated benzamide derivatives as potential radioligands for non-invasive quantification of D(2)-like dopamine receptors” (Bioorg Med Chem, 2007).

Structures are written as SMILES.

One may read the Ki as a dissociation constant, usually derived from enzyme kinetics or from competition with a known ligand. Higher therefore signals a looser hold on the target. What is called logD is lipophilicity at a set pH, counting ionised and neutral species. Low values mean lower lipophilicity, high ones higher lipophilicity.

One data set addresses D(1A) dopamine receptor (Sus scrofa, UniProt P50130). The experiment in a line: Displacement of [3H]SCH23990 from dopamine D1 receptor in pig striatal membrane. The data set is classed as cell membranes, Striatum.
The target in data set [1] is T1, D(2) dopamine receptor (Homo sapiens, UniProt P14416). The experiment in a line: Displacement of [3H]spiperone from dopamine D2short receptor in CHO cells. The data set is classed as cell-based. The gist of the method: (§1)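 Competition binding used membranes from stably transfected CHO cells expressing human D2long, D2short, D3 or D4.4 receptor, with [³H]spiperone at 0.1 nM final.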
T1 sequence (P14416 whole entry): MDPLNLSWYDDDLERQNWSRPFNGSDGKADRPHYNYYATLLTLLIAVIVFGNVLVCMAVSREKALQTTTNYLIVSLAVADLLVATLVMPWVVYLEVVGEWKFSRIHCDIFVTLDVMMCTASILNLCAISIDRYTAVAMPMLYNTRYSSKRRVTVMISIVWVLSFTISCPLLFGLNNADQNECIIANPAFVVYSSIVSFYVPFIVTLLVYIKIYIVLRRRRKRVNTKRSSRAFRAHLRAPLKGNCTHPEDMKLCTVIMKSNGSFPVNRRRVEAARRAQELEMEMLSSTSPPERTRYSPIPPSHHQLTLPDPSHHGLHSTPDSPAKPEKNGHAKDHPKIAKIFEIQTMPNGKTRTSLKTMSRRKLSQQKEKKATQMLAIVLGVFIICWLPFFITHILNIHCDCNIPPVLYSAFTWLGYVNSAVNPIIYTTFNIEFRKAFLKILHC
In general terms: Loss of bound radioactivity is the signal in a displacement assay; it reports binding, not function.

For data set [2], the target named is T1, D(2) dopamine receptor. The data set can be described thus: Displacement of [3H]spiperone from dopamine D2long receptor in CHO cells. The data set is classed as cell-based. A digest of the protocol: as §1
Another data set deals with D(3) dopamine receptor (Homo sapiens, UniProt P35462). The experiment in a line: Displacement of [3H]spiperone from dopamine D3 receptor in CHO cells. It is filed as cell-based. The gist of the method:
as §1

A further data set has as its target T2, D(4) dopamine receptor (Homo sapiens, UniProt P21917).
T2 sequence (P21917 whole entry): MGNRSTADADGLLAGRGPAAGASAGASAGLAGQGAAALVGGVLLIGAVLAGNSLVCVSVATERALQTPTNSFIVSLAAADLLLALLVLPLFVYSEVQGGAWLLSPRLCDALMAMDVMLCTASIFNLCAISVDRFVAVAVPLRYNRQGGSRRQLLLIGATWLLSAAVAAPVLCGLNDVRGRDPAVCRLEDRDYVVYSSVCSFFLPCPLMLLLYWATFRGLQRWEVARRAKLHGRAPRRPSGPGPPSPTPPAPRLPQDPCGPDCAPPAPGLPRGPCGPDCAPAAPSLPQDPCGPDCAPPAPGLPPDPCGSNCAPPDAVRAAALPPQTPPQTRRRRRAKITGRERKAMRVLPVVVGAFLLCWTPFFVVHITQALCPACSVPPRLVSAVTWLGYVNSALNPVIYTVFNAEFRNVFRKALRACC
The data set can be described thus: Displacement of [3H]spiperone from dopamine D4.4 receptor in CHO cells. It is filed as cell-based. The gist of the method:
as §1

Data set [3] is described as follows: Lipophilicity, log D at pH 7.4. As to conditions: buffer.
The nature of data set [4]: Displacement of [3H]8HO-DPAT from serotonin 5-HT1A receptor in pig cortical membrane.
Data set [5] in a line: Displacement of [3H]ketanserin from serotonin 5-HT2 receptor in pig cortical membrane.
The nature of data set [6]: Displacement of [3H]prazosin from adrenergic-alpha-1 receptor in pig cortical membrane.

D(3) dopamine receptor, sequence (P35462 whole entry): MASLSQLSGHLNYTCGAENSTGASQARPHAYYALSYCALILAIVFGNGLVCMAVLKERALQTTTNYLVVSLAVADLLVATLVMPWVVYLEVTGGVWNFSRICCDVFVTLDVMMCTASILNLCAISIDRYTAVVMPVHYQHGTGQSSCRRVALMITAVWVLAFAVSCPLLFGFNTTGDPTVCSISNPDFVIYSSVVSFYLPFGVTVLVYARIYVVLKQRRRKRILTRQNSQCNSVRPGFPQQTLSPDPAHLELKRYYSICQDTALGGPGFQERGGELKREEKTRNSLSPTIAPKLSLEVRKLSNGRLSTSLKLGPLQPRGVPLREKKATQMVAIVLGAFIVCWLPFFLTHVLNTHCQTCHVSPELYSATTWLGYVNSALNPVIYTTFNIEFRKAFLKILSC
D(1A) dopamine receptor, sequence (P50130 whole entry): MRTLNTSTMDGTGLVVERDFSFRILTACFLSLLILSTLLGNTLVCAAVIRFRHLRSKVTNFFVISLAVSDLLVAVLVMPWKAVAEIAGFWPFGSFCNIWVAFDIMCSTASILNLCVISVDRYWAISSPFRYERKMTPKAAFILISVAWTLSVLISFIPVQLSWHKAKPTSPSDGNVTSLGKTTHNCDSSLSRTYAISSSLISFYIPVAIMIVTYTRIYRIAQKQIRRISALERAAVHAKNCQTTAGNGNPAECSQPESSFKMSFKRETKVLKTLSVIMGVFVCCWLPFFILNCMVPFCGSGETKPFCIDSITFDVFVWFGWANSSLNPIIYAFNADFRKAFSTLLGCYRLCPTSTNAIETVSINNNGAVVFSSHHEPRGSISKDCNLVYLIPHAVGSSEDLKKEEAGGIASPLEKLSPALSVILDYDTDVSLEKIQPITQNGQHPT

Consider `CCN1CCC[C@H]1CNC(=O)c1c(OC)ccc(I)c1O` [IOLOPRIDE], for which the Ki at D(1A) dopamine receptor came out at 12000 nM; on D(2) dopamine receptor [1], 4.2 nM; at D(2) dopamine receptor [2] it was 4.2 nM; at D(3) dopamine receptor, 4.2 nM; on D(4) dopamine receptor, 570 nM; in data set [4] it was 1100 nM. The Ki was found to be 2000 nM in data set [5] and 1900 nM in data set [6]. The compound further gave a logD in data set [3] of 3.13.
Take `C=CCN1CCC[C@H]1CNC(=O)c1cc(I)ccc1OC`: the Ki at D(1A) dopamine receptor is 13000 nM; on D(2) dopamine receptor [1] it was 15 nM; at D(2) dopamine receptor [2], 14 nM; at D(3) dopamine receptor it was 11 nM; on D(4) dopamine receptor, 630 nM; in data set [4], 170 nM. In addition, the figures for the Ki in [5] and in data set [6] were 2400 nM and 2000 nM, respectively. In [3], the logD was found to be 2.81.
As for `C=CCN1CCC[C@H]1CNC(=O)c1cc(CCCF)ccc1OC`, the inhibitory constant (Ki) was 30000 nM at D(1A) dopamine receptor; 30 nM on D(2) dopamine receptor [1]; 30 nM on D(2) dopamine receptor [2]; 33 nM at D(3) dopamine receptor; 3000 nM at D(4) dopamine receptor; 2300 nM in data set [4]. The figures for the Ki in data set [5] and in data set [6] were 4500 nM and 1900 nM, respectively. This compound registered a logD in [3] of 2.63.
For the compound `C=CCN1CCC[C@H]1CNC(=O)c1cc(Br)cc(OC)c1OC`, the Ki at D(1A) dopamine receptor was found to be 13000 nM; at D(2) dopamine receptor [1], 0.88 nM; at D(2) dopamine receptor [2], 0.85 nM; at D(3) dopamine receptor it was 0.6 nM; on D(4) dopamine receptor it was 210 nM; in data set [4] it was 140 nM. For the same compound, the Ki in data set [5] came to 1100 nM; in [6], 1600 nM. In data set [3], this compound registered a logD of 2.83.
In the case of `CCN1CCC[C@H]1CNC(=O)c1c(O)c(Cl)cc(Cl)c1OC` [RACLOPRIDE], the Ki on D(1A) dopamine receptor was found to be 37000 nM; on D(3) dopamine receptor it was 15 nM; on D(4) dopamine receptor, 3100 nM; in [4] it was 4400 nM; in [5] it was 3500 nM; in [6] it was 3000 nM.
For the compound `C=CCN1CCC[C@H]1CNC(=O)c1cc(CCCF)cc(OC)c1OC` [FALLYPRIDE], the Ki on D(1A) dopamine receptor stood at 18000 nM; at D(2) dopamine receptor [1], 2.1 nM; at D(2) dopamine receptor [2], 2.2 nM; on D(4) dopamine receptor, 1300 nM; in data set [4], 1100 nM; in data set [5], 3700 nM. The compound also displayed a Ki in data set [6] of 970 nM. The compound also gave a logD in data set [3] of 2.66.
As for `C=CCN1CCC[C@H]1CNC(=O)c1cc(Br)ccc1OC`, the Ki was found to be 17000 nM at D(1A) dopamine receptor; 27 nM on D(2) dopamine receptor [1]; 23 nM on D(2) dopamine receptor [2]; 22 nM on D(3) dopamine receptor; 1700 nM on D(4) dopamine receptor; 230 nM in [4]. Further, the Ki in [5] was 2100 nM; in data set [6], 2000 nM. For the same compound, the logD in [3] was determined as 2.71.
For `C=CCN1CCC[C@H]1CNC(=O)c1cc(I)cc(OC)c1OC`, the Ki at D(1A) dopamine receptor came to 18000 nM; on D(2) dopamine receptor [1] it was 0.74 nM; at D(2) dopamine receptor [2] it was 0.68 nM; at D(3) dopamine receptor, 0.46 nM; on D(4) dopamine receptor, 250 nM; in data set [4], 150 nM. The Ki in [5] was 490 nM; in data set [6], 1100 nM. This compound also yielded a logD in data set [3] of 2.91.
